Results reported in PMC9080015 (RSC Advances, 2018).
Read-outs that look alike come from different tables or passages of the source.

Assays:
Type in all cases: biochemical
recombinant human CYP1B1 = target: T1, recombinant human CYP1B1 (Homo sapiens, UniProt Q16678); assay: EROD assay, recombinant human CYP1B1 inhibition; details: for IC50 ratio 1A1/1B1: selectivity for CYP1B1 over CYP1A1; for IC50 ratio 1A2/1B1: selectivity for CYP1B1 over CYP1A2
T1 sequence (Q16678 1-543): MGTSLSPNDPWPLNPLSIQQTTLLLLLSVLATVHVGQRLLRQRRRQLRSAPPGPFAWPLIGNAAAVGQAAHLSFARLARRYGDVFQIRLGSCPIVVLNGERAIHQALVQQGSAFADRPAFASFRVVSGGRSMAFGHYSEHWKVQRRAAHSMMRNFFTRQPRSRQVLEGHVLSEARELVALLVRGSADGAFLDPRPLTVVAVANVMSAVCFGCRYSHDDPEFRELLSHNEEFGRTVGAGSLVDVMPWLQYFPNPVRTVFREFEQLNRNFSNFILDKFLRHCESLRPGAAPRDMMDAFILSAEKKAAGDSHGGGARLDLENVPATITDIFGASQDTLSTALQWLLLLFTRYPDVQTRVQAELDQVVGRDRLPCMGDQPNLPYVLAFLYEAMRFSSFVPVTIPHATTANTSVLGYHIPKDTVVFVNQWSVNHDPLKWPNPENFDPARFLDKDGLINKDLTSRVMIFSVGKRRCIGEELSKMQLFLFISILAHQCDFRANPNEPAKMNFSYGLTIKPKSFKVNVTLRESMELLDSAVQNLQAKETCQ

CYP1A1 = target: T2, CYP1A1 (Homo sapiens, UniProt P04798); assay: EROD assay, recombinant human CYP1A1 inhibition
T2 sequence (P04798 1-512): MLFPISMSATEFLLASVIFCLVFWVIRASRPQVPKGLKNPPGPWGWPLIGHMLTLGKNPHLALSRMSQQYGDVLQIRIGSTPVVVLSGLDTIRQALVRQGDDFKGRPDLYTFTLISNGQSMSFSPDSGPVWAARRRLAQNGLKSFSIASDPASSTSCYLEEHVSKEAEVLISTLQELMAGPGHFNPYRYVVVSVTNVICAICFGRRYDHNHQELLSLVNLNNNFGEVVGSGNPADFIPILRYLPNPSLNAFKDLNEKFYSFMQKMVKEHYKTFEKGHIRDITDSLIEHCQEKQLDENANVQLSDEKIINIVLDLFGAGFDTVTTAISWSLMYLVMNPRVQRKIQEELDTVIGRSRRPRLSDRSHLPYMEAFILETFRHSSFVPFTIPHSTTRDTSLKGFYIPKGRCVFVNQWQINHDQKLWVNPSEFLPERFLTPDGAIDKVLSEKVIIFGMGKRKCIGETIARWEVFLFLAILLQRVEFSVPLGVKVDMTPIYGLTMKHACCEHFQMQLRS
How it was run: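 Supersomes with P450 reductase. Test compound is taken from 10 mM DMSO stock into Tris–HCl pH 7.4 (final DMSO <1% v/v), at several concentrations. Methanol stop. Resorufin fluorescence read at ex 544/em 590 nm. IC50 from nonlinear regression, log(inhibitor) vs normalized response, variable slope.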

CYP1A2 = target: T3, CYP1A2 (Homo sapiens, UniProt P05177); assay: EROD assay, recombinant human CYP1A2 inhibition
T3 sequence (P05177 2-516 limits assumed): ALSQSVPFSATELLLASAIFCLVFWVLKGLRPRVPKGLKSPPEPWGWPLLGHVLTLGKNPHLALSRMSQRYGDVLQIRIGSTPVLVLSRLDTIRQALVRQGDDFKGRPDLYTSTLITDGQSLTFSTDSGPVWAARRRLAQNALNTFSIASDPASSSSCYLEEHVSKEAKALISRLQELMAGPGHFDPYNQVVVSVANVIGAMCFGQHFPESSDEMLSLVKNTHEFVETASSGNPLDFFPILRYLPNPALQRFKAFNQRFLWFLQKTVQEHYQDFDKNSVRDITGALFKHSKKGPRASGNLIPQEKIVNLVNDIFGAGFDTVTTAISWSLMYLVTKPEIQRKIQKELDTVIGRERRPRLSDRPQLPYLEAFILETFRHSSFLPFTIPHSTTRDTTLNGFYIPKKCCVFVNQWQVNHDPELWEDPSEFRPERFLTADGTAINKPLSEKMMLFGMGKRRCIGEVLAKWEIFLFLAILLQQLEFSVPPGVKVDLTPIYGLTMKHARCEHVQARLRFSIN

[1] = read-out: IC50 values (nM) 1B1, EROD assay, 20 fmol CYP1B1, 150 nM 7-ER, 37 °C, 35 min

Row | Compound | IC50 (recombinant human CYP1B1) [nM] | IC50 ratio 1A1/1B1 (recombinant human CYP1B1) | IC50 ratio 1A2/1B1 (recombinant human CYP1B1) | IC50 (CYP1A1) [nM] | IC50 (CYP1A2) [nM] | IC50 values (nM) 1B1 (recombinant human CYP1B1; EROD assay, 20 fmol CYP1B1, 150 nM 7-ER, 37 °C, 35 min) | IC50 (recombinant human CYP1B1; [1]) [nM] | IC50 at 15 min (CYP1A1; human, recombinant human CYP1A1 with P450 reductase (Supersomes), pH 7.4, probe 7-ethoxyresorufin (7-ER), 150 nM) [nM] | IC50 at 50 min (CYP1A2; human, recombinant human CYP1A2 with P450 reductase (Supersomes), pH 7.4, probe 7-ethoxyresorufin (7-ER), 150 nM) [nM] | IC50 (CYP1A1; read-out: IC50 values (nM) 1A1, EROD assay, 10 fmol CYP1A1, 150 nM 7-ER, 37 °C, 15 min) [nM] | IC50 (CYP1A2; read-out: IC50 values (nM) 1A2, EROD assay, 60 fmol CYP1A2, 150 nM 7-ER, 37 °C, 50 min) [nM]
1 | COc1cc(C2CC(=O)c3ccc4ccccc4c3N2)cc(OC)c1OC (stereo not drawn) [Compound 1b, 2-(3,4,5-Trimethoxyphenyl)-2,3-dihydrobenzo[h]quinolin-4(1H)-one] | 20.2 | 2.2 | >247.5 | 44.6 | > 5000 |  |  |  |  |  | 
2 | O=C1CC(c2cccc(F)c2)Nc2c1ccc1ccccc21 (stereo not drawn) [Compound 1d, 2-(3-Fluorophenyl)-2,3-dihydrobenzo[h]quinolin-4(1H)-one] | 98.6 | 5.0 | 10.6 | 493 | 1050 |  |  |  |  |  | 
3 | COc1cc([C@@H]2Nc3c(ccc4ccccc34)C(=O)[C@@H]2O)cc(OC)c1OC [Compound 2b, (2S,3R) 3-Hydroxy-2-(3,4,5-trimethoxyphenyl)-2,3-dihydrobenzo[h]quinolin-4(1H)-one] | 303 | 3.8 | >16.5 | 1160 | > 5000 |  |  |  |  |  | 
4 | O=c1c(O)c(-c2ccccc2F)[nH]c2c1ccc1ccccc12 [Compound 3b, 2-(2-Fluorophenyl)-3-hydroxybenzo[h]quinolin-4(1H)-one] | 85.9 | 20.8 | >58.2 | 1780 | > 5000 |  |  |  |  |  | 
5 | O=C1CC(c2ccccc2)Nc2c1ccc1ccccc21 (stereo not drawn) [Compound 1a, 2-Phenyl-2,3-dihydrobenzo[h]quinolin-4(1H)-one] | 131 | 3.1 | 7.3 | 405 | 953 |  |  |  |  |  | 
6 | O=C1c2ccc3ccccc3c2N[C@@H](c2ccccc2)[C@H]1O [Compound 2a, (2S,3R) 3-Hydroxy-2-phenyl-2,3-dihydrobenzo[h]quinolin-4(1H)-one] | 260 | 2.3 | 5.4 | 588 | 1410 |  |  |  |  |  | 
7 | O=c1c(O)c(-c2ccc(O)cc2)[nH]c2c1ccc1ccccc12 [Compound 3c, 3-Hydroxy-2-(4-hydroxyphenyl)benzo[h]quinolin-4(1H)-one] | 142 | 3.7 | >35.3 | 525 | > 5000 |  |  |  |  |  | 
8 | O=c1c(O)c(-c2ccc(F)cc2)[nH]c2c1ccc1ccccc12 [Compound 3d, 2-(4-Fluorophenyl)-3-hydroxybenzo[h]quinolin-4(1H)-one] | 93.3 | 3.6 | >53.6 | 334 | > 5000 |  |  |  |  |  | 
9 | O=c1c(O)c(-c2ccccc2)[nH]c2c1ccc1ccccc12 [Compound 3a, 3-Hydroxy-2-phenylbenzo[h]quinolin-4(1H)-one] | 86.7 | 10.4 | >57.7 | 898 | > 5000 |  |  |  |  |  | 
10 | O=c1cc(-c2ccccc2)[nH]c2c1ccc1ccccc12 [Compound 3e, 2-Phenylbenzo[h]quinolin-4(1H)-one] | 17.3 | 6.0 | 27.9 | 103 | 483 |  |  |  |  |  | 
11 | O=C1CC(c2ccccc2F)Nc2c1ccc1ccccc21 (stereo not drawn) [Compound 1c, 2-(2-Fluorophenyl)-2,3-dihydrobenzo[h]quinolin-4(1H)-one] | 139 | 4.1 | 7.9 | 578 | 1100 |  |  |  |  |  | 

The remaining lines, values ahead:

Row | IC50 (recombinant human CYP1B1) [nM] | IC50 ratio 1A1/1B1 (recombinant human CYP1B1) | IC50 ratio 1A2/1B1 (recombinant human CYP1B1) | IC50 (CYP1A1) [nM] | IC50 (CYP1A2) [nM] | IC50 values (nM) 1B1 (recombinant human CYP1B1; EROD assay, 20 fmol CYP1B1, 150 nM 7-ER, 37 °C, 35 min) | IC50 (recombinant human CYP1B1; [1]) [nM] | IC50 at 15 min (CYP1A1; human, recombinant human CYP1A1 with P450 reductase (Supersomes), pH 7.4, probe 7-ethoxyresorufin (7-ER), 150 nM) [nM] | IC50 at 50 min (CYP1A2; human, recombinant human CYP1A2 with P450 reductase (Supersomes), pH 7.4, probe 7-ethoxyresorufin (7-ER), 150 nM) [nM] | IC50 (CYP1A1; read-out: IC50 values (nM) 1A1, EROD assay, 10 fmol CYP1A1, 150 nM 7-ER, 37 °C, 15 min) [nM] | IC50 (CYP1A2; read-out: IC50 values (nM) 1A2, EROD assay, 60 fmol CYP1A2, 150 nM 7-ER, 37 °C, 50 min) [nM] | Compound
12 | 27.6 | 1.1 | 3.1 | 29.4 | 84.5 |  |  |  |  |  |  | COc1cc2c(=O)cc(-c3cccc(Cl)c3)[nH]c2c2c(OC)cccc12 [Compound 5d, 2-(3-Chlorophenyl)-6,10-dimethoxybenzo[h]quinolin-4(1H)-one]
13 |  |  |  |  |  | no longer a CYP1 inhibitor | > 5000 | > 5000 | > 5000 |  |  | COc1cc(-c2ccccc2)nc2c1ccc1ccccc12 [Compound 4b, 4-Methoxy-2-phenylbenzo[h]quinoline]
14 |  | 2.4 | 19.3 |  |  |  | 7.6 |  |  | 18.5 | 147 | 2-Phenylbenzo[h]quinolin-4-ol [Compound 4a]
15 | 34.4 | 8.7 | 38.9 | 300 | 1340 |  |  |  |  |  |  | COc1cc2c(=O)cc(-c3ccc(C(F)(F)F)cc3)[nH]c2c2c(OC)cccc12 [Compound 5i, 6,10-Dimethoxy-2-(4-(trifluoromethyl)phenyl)benzo[h]quinolin-4(1H)-one]
16 |  | 2.7 | 540.3 |  | 2110 |  |  |  |  |  |  | COc1cc2c(=O)cc(-c3ccc(F)cc3)[nH]c2c2c(OC)cccc12 [Compound 5g, 2-(4-Fluorophenyl)-6,10-dimethoxybenzo[h]quinolin-4(1H)-one]
17 | 7.8 | 5.0 | 42.4 | 39.3 | 331 |  |  |  |  |  |  | COc1cc2c(=O)cc(-c3cccc(F)c3)[nH]c2c2c(OC)cccc12 [Compound 5c, 2-(3-Fluorophenyl)-6,10-dimethoxybenzo[h]quinolin-4(1H)-one]
18 | 164 | 4.9 | >30.5 | 809 | > 5000 |  |  |  |  |  |  | COc1cc(-c2cc(=O)c3cc(OC)c4cccc(OC)c4c3[nH]2)cc(OC)c1OC [Compound 5j, 6,10-Dimethoxy-2-(3,4,5-trimethoxyphenyl)benzo[h]quinolin-4(1H)-one]
19 | 16.6 | 0.8 | 8.9 | 12.6 | 148 |  |  |  |  |  |  | COc1cc2c(=O)cc(-c3ccccc3)[nH]c2c2c(OC)cccc12 [Compound 5a, 6,10-Dimethoxy-2-phenylbenzo[h]quinolin-4(1H)-one]
20 |  | 15.8 | >1219.5 |  | > 5000 |  |  |  |  |  |  | COc1ccc(-c2cc(=O)c3cc(OC)c4cccc(OC)c4c3[nH]2)cc1 [Compound 5h, 6,10-Dimethoxy-2-(4-methoxyphenyl)benzo[h]quinolin-4(1H)-one]
21 | 27.9 | 0.9 | 6.2 | 26.4 | 174 |  |  |  |  |  |  | COc1cc2c(=O)cc(-c3ccccc3F)[nH]c2c2c(OC)cccc12 [Compound 5b, 2-(2-Fluorophenyl)-6,10-dimethoxybenzo[h]quinolin-4(1H)-one]
22 | 7.1 | 5.0 | 26.8 | 35.8 | 190 |  |  |  |  |  |  | COc1cccc(-c2cc(=O)c3cc(OC)c4cccc(OC)c4c3[nH]2)c1 [Compound 5f, 6,10-Dimethoxy-2-(3-methoxyphenyl)benzo[h]quinolin-4(1H)-one]
